Active and inactive are the calls of the source. No cut-off for these calls is given here.
Columns and labels:
[1] = tested on: MCF7; test: Inhibition of microtubule (unknown origin) dynamics in GFP-tubulin transfected human MCF7 cells assessed as microtubule shortening rate at 15 nM by confocal laser scanning microscopy (reference value: 16.4 +/- 5 um/min); assay type: cell-based
Outline: (§1)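 EGFP-tubulin-transfected MCF-7 cells grown in EMEM with 10% FBS at 37 °C in 5% CO2, exposed to 15 nM compound (DMSO vehicle) or vehicle. Individual microtubules were followed by time-lapse confocal laser scanning microscopy and life-history traces were recorded. Kinetic parameters were derived from these traces, 20 microtubules per condition. Significance was tested by one-way ANOVA.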

[2] = tested on: HeLa; test: Induction of interphase microtubule depolymerization in human HeLa cells at 35 nM after 3 hrs by Hoechst 33258 dye-based fluorescence microscopy; assay type: cell-based
Outline: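 HeLa cells were given a brief 3 h exposure to 35 nM. Interphase microtubules were then immunostained and examined by fluorescence microscopy.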

[3] = tested on: HeLa; test: Induction of mitotic microtubule depolymerization in human HeLa cells at 15 nM after 24 hrs by Hoechst 33258 dye-based fluorescence microscopy; assay type: cell-based
[4] = tested on: HeLa; test: Inhibition of microtubule-kinetochore attachment in human HeLa cells assessed as Mad2 accumulation at kinetochoric region at 15 to 45 nM after 24 hrs by Hoechst 33258 dye-based Hec1 staining assay; assay type: cell-based
[5] = tested on: HeLa; test: Induction of apoptosis in human HeLa cells assessed as mid apoptotic cells at 7 to 15 nM after 24 hrs by annexin V/propidium iodide staining-based FACS flow cytometry; assay type: functional, cell-based
Outline: (§2)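 HeLa cells were grown with vehicle (0.1% DMSO) or 7, 15 and 30 nM for 24 h and stained with an annexin V/propidium iodide kit. Stage was scored as annexin V-positive with weak PI (early/mid) or positive for both (late).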

[6] = tested on: MCF7; test: Inhibition of microtubule (unknown origin) dynamics in GFP-tubulin transfected human MCF7 cells assessed as decrease in microtubule dynamicity at 15 nM by confocal laser scanning microscopy relative to control; assay type: cell-based
Outline: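 EGFP-tubulin transfected MCF-7 cells were treated with vehicle or 15 nM, and individual microtubules were tracked by confocal laser scanning microscopy, 20 microtubules per condition. Life-history parameters were derived as previously described. Significance was tested by one-way ANOVA.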

[7] = organism: Homo sapiens; test: Inhibition of microtubule (unknown origin) GTPase activity using GTP as substrate assessed as reduction of inorganic phosphate release incubated for 10 mins prior to substrate addition measured after 10 mins by ammonium molybdate malachite green assay
Outline: (§3)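 GTP (1 mM) was added and the mixture polymerized at 37 °C for 10 min. Reactions were stopped with perchloric acid, and released phosphate was measured by ammonium molybdate–malachite green.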

[8] = tested on: HeLa; test: Inhibition of mitosis in human HeLa cells assessed as mitotic index ratio at 7 nM after 24 hrs by Hoechst 33258 DNA staining assay (reference value: 3.2); assay type: functional
Outline: (§4)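 HeLa cells were treated with vehicle or 7, 15 or 30 nM compound for 24 or 48 h. DNA was stained with Hoechst 33258, and mitotic cells were counted by fluorescence microscopy to give the mitotic index, compared against vehicle-treated cells.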

[9] = tested on: HeLa; test: Inhibition of mitosis in human HeLa cells assessed as mitotic index ratio at 30 nM after 24 hrs by Hoechst 33258 DNA staining assay (reference value: 3.2); assay type: functional; outline: as §4
[10] = tested on: HeLa; test: Antimitotic activity in human HeLa cells assessed as increase in phosphohistone H3 (Ser10) positive cell population at 15 nM after 24 hrs by fluorescence microscopic analysis (reference value: 3 +/- 0.3 %); assay type: functional
[11] = tested on: HeLa; test: Induction of apoptosis in human HeLa cells assessed as activated JNK1 level at 30 nM after 24 hrs by Western blot analysis relative to control; assay type: functional, cell-based
Outline: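 HeLa cells were treated with vehicle or 30 nM for 24 h and washed twice in PBS. Lysates were Western blotted with antibodies to JNK1, phospho-JNK, procaspase-3 and PARP.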

[12] = organism: Homo sapiens; test: Inhibition of microtubule (unknown origin) GTPase activity using GTP as substrate assessed as reduction of inorganic phosphate release at 10 uM incubated for 10 mins prior to substrate addition measured after 10 mins by ammonium molybdate malachite green assay relative to control; outline: as §3
[13] = tested on: HeLa; test: Induction of interphase microtubule depolymerization in human HeLa cells at 7 nM after 24 hrs by Hoechst 33258 dye-based fluorescence microscopy relative to control; assay type: cell-based
[14] = tested on: HeLa; test: Cell cycle arrest in human HeLa cells assessed as accumulation at G2/M phase at 45 nM after 24 hrs by propidium iodide staining-based flow cytometry (reference value: 4%); assay type: functional
[15] = tested on: HeLa; test: Antimitotic activity in human HeLa cells assessed as increase in phosphohistone H3 (Ser10) positive cell population at 7 nM after 24 hrs by fluorescence microscopic analysis (reference value: 3 +/- 0.3 %); assay type: functional
[16] = organism: Capra hircus; test: (§5) Inhibition of goat brain tubulin polymerization incubated for 20 mins prior to GTP addition measured for 30 mins by 90 degree light scattering-based fluorescence spectrophotometric method
Outline: (§6)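 Goat brain tubulin (10 μM) was preincubated with compound (5 μM; or 1, 5, 7, 10 μM) in 1 M monosodium glutamate, 3 mM MgCl2, 1 mM EGTA, 25 mM Pipes pH 6.8 on ice for 20 min. GTP (1 mM) was then added and assembly followed by 90° light scattering at 400 nm for 30 min at 37 °C. Experiment run twice.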

[17] = as §5; set-up: species or system Capra hircus; outline: as §6
[18] = tested on: MCF7; test: Inhibition of microtubule (unknown origin) dynamics in GFP-tubulin transfected human MCF7 cells assessed as increase in microtubule pause time at 15 nM by confocal laser scanning microscopy relative to control; assay type: cell-based; outline: as §1
[19] = organism: Homo sapiens; test: Inhibition of microtubule (unknown origin) GTPase activity using GTP as substrate assessed as reduction of inorganic phosphate release at 20 uM incubated for 10 mins prior to substrate addition measured after 10 mins by ammonium molybdate malachite green assay relative to control; outline: as §3
[20] = organism: Homo sapiens; test: Inhibition of microtubule (unknown origin) assembly at 1 uM incubated for 15 mins prior to GTP addition measured for 30 mins by 90 degree light scattering-based fluorescence spectrophotometric method
Outline: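 MAP-rich tubulin (1 mg/mL) was preincubated with 1, 3, 5 or 10 μM in PEM buffer (25 mM Pipes pH 6.8, 3 mM MgCl2, 1 mM EGTA) for 15 min on ice. GTP (1 mM) was then added and assembly monitored by 90° light scattering at 400 nm for 30 min at 37 °C.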

[21] = tested on: HeLa; test: Induction of apoptosis in human HeLa cells assessed as early apoptotic cells at 7 to 15 nM after 24 hrs by annexin V/propidium iodide staining-based FACS flow cytometry; assay type: functional, cell-based; outline: as §2
[22] = tested on: HeLa; test: Induction of mitotic microtubule depolymerization in human HeLa cells at 7 nM after 24 hrs by Hoechst 33258 dye-based fluorescence microscopy relative to control; assay type: cell-based

CC[C@H](C)[C@@H]([C@@H](CC(=O)NC[C@H]1O[C@H](C(=O)NCCc2ccccc2)[C@@H](OC)[C@@H]1OC)OC)N(C)C(=O)[C@@H](NC(=O)[C@@H](NC)C(C)C)C(C)C
Activity [1]: 12 um/min | Activity [2]: Active | Activity [3]: Active | Activity [4]: Active | Activity [5]: Active | inhibition [6]: 50% | inhibition [7]: Dose-dependent effect | Ratio [8]: 6 | Ratio [9]: 12 | Activity [10]: 11% | Activity [11]: Active | inhibition [12]: 50% | Activity [13]: inactive | Activity [14]: 17% | Activity [15]: 6.6% | inhibition [16]: Dose-dependent effect | IC50 [17]: 6 µM | inhibition [18]: 50% | inhibition [19]: 54% | inhibition [20]: 13% | Activity [21]: Active | Activity [22]: inactive

Reference: ChEMBL document CHEMBL2331364, “A synthetic dolastatin 10 analogue suppresses microtubule dynamics, inhibits cell proliferation, and induces apoptotic cell death” (J Med Chem, 2013)
